Legend:
[1] = test system: Leishmania amazonensis; test: Antileishmanial activity against Leishmania amazonensis MHOM/BR/1987/BA promastigotes by MTT assay after 1 to 2 days; assay type: functional, organism-based
In short: (§1)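 Promastigotes harvested at stationary growth phase (10⁶/ml), washed and incubated with compounds in culture medium. Viability was read by MTT reduction to formazan, with detergent lysis and absorbance at 570 nm; in some experiments parasites were instead counted under microscope. […] Values are means of three independent experiments.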

[2] = test system: PBMC; test: Cytotoxicity against human PBMC by MTT assay after 3 to 4 days; assay type: cell-based
In short: (§2)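 Freshly isolated PBMC from healthy volunteers were prepared on a Ficoll gradient and cultured in medium alone or stimulated with PHA (5 µg/ml). Compounds were added, and after 3–4 days cells were harvested, washed and counted by trypan blue exclusion; in some experiments MTT was used instead. IC50 was obtained by linear regression, and the maximum tolerated concentration was also assessed.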

[3] = test system: PBMC; test: Cytotoxicity against human phytohemagglutininin-activated-PBMC by MTT assay after 3 to 4 days; assay type: cell-based; in short: as §2
[4] = Selectivity index, ratio of IC50 for phytohemagglutininin-activated-PBMC to IC50 for Leishmania infantum clone MCAN/GR/82/LEM497 promastigotes; assay type: functional
In short: (§3)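 Selectivity index is the IC50 on PHA-activated PBMC divided by the IC50 against the L. amazonensis or L. infantum promastigotes.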

[5] = test system: Leishmania infantum; test: Antileishmanial activity against Leishmania infantum clone MCAN/GR/82/LEM497 promastigotes by MTT assay after 1 to 2 days; assay type: functional, organism-based; in short: as §1
[6] = Selectivity index, ratio of IC50 for phytohemagglutininin-activated-PBMC to IC50 for Leishmania amazonensis MHOM/BR/1987/BA promastigotes; assay type: functional; in short: as §3
[7] = Partition coefficient, log D at pH 7.4; conditions: octanol/water

Compound	IC50 [1] [µM]	IC50 [2] [µM]	IC50 [3] [µM]	Ratio IC50 [4]	IC50 [5] [µM]	Ratio IC50 [6]	logD [7]
C/C=C/c1nc2cc(OC)ccc2n2cccc12	7	5	5	2.5	2	0.7	3.47
C1=C(c2nc3ccccc3n3cccc23)CCCC1	> 50	> 100	> 100		> 50		4.12
C=Cc1nc2ccccc2n2cccc12	3	3	1	2	0.5	0.3	3.08
CCCc1nc2ccccc2n2cccc12	> 50	> 100	100		> 50		3.35
COc1ccc(CCc2nc3ccccc3n3cccc23)cc1OC	30	> 100	> 100		> 50	>3.3	2.97
C/C=C/c1nc2ccccc2n2cccc12	0.5	6	5	7.1	0.7	10	3.44
C[C@@H]1O[C@H]1c1nc2ccccc2n2cccc12 (relative stereo)	> 50	> 100	> 100		> 50		2.61
CCCCCc1nc2cc(OC)ccc2n2cccc12	> 50	66	45	<1	> 50	<1	4.38
COc1ccc2c(c1)nc(/C=C/c1ccccc1)c1cccn12	36	> 100	> 100		5		
c1ccc2c(c1)nc(CCc1ccc3c(c1)OCO3)c1cccn12	7	> 100	65		> 50	9.3	3.84
C[C@H]1O[C@H]1c1nc2ccccc2n2cccc12 (relative stereo)	> 50	> 100	> 100		> 50		2.55
C/C=C/c1ccc2ccccc2n1 [CHIMANINE B]	5	43	42	6	7	8.4	2.23
CCC/C=C/c1nc2ccccc2n2cccc12	5	70	52	7.4	7	10.4	4.44
CCC/C=C/c1nc2cc(OC)ccc2n2cccc12	6	60	40	40	1	6.7	4.52
CCCc1nc2cc(OC)ccc2n2cccc12	> 50	> 100	90		> 50		3.4
CCCCC#Cc1nc2ccccc2n2cccc12	18	50	25	1	25	1.4	4.36
C/C=C/c1nc2ccc(OC)cc2n2cccc12	1	7	5	10	0.5	5	3.48
C[C@@H]1[C@H](O)[C@@H](C)/C=C/C=C/C=C/C=C/C=C/C=C/C=C/[C@H](O[C@@H]2O[C@H](C)[C@@H](O)[C@H](N)[C@@H]2O)C[C@@H]2O[C@](O)(C[C@@H](O)C[C@@H](O)[C@H](O)CC[C@@H](O)C[C@@H](O)CC(=O)O[C@H]1C)C[C@H](O)[C@H]2C(=O)O [AMPHOTERICIN B]	1	> 100	96	106.6	0.9	96	
CCC/C=C/c1nc2ccc(OC)cc2n2cccc12	4	55	30	12	2.5	7.5	4.3
C(=C\c1nc2ccccc2n2cccc12)/c1ccccc1	35	> 100	> 100		> 50	>2.9	4.84
CCCCC#Cc1nc2cc(OC)ccc2n2cccc12	3	6	5	0.7	7	1.7	4.35
CCCCCc1nc2ccccc2n2cccc12	> 50	> 100	30	<1	> 50	<1	4.04
C/C=C\c1nc2ccccc2n2cccc12	4	8	6	7.5	0.8	1.5	3.3
c1ccc(-c2nc3ccccc3n3cccc23)cc1	> 50	> 100	> 100		> 50		3.6

— ChEMBL document CHEMBL1144505, “Synthesis, analytical behaviour and biological evaluation of new 4-substituted pyrrolo[1,2-a]quinoxalines as antileishmanial agents” (Bioorg Med Chem, 2007)
